In brackets after ≈: the same amount, converted by molar mass.

Common to all, as to format: functional
The test system of assay [1] is Staphylococcus aureus. The assay can be described thus: Antimicrobial activity against vancomycin-resistant Staphylococcus aureus after 24 hrs by microbroth dilution method. The gist of the method: (§1)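 Microbroth dilution in Mueller Hinton broth, following NCCLS guidelines. Test compounds were run at 50-0.36 µg/mL against an initial inoculum of 1-5 × 10^3 cells/mL. Plates were incubated in a moist chamber at 35 °C, and absorbance at 492 nm was read after 24 h. MIC was taken as 90% growth inhibition relative to the growth control.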

Assay [2] has as its system Klebsiella pneumoniae. Briefly: Antimicrobial activity against Klebsiella pneumoniae ATCC 27736 after 24 hrs by microbroth dilution method. Conditions: ATCC 27736, 24 h. The gist of the method: (§2)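 Broth microdilution per NCCLS guidelines. Bacteria in Mueller-Hinton broth; fungi in MOPS-buffered RPMI 1640. Test compounds at 50-0.36 µg/mL, standard drugs over 32-0.0018 µg/mL. Inoculum 1-5 × 10^3 cells/mL, 35 °C in a moist chamber. A492 read at 24 h for bacteria, 48 h for C. albicans, 72 h for A. fumigatus, C. neoformans and S. schenckii, 96 h for T. mentagrophytes. MIC taken as 90% growth inhibition relative to growth control.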

For assay [3], the system named is Staphylococcus aureus. Briefly: Antimicrobial activity against methicillin-resistant Staphylococcus aureus after 24 hrs by microbroth dilution method. The gist of the method:
as §1

For assay [4], the system named is Staphylococcus aureus. Briefly: Antimicrobial activity against Staphylococcus aureus ATCC 25923 after 24 hrs by microbroth dilution method. The following applies: ATCC 25923, 24 h. The gist of the method: as §2
Assay [5] concerns Pseudomonas aeruginosa. Briefly: Antimicrobial activity against Pseudomonas aeruginosa ATCC BAA-427 after 24 hrs by microbroth dilution method. The following applies: ATCC BAA-427, 24 h. Put shortly: as §2
Assay [6] concerns Escherichia coli. Briefly: Antimicrobial activity against Escherichia coli ATCC 9637 after 24 hrs by microbroth dilution method. Conditions: ATCC 9637, 24 h. The gist of the method: as §2
Assay [7] has as its system Sporothrix schenckii. Briefly: Antimicrobial activity against Sporothrix schenckii after 72 hrs by microbroth dilution method. The gist of the method: as §2
Assay [8] deals with Trichophyton mentagrophytes. Briefly: Antimicrobial activity against Trichophyton mentagrophytes after 96 hrs by microbroth dilution method. The gist of the method: as §2
The test system of assay [9] is Candida albicans. Briefly: Antimicrobial activity against Candida albicans after 48 hrs by microbroth dilution method. The gist of the method:
as §2

Assay [10] deals with Cryptococcus neoformans. The assay can be described thus: Antimicrobial activity against Cryptococcus neoformans after 72 hrs by microbroth dilution method. The gist of the method:
as §2

In assay [11] the test system is Aspergillus fumigatus. The assay can be described thus: Antimicrobial activity against Aspergillus fumigatus after 72 hrs by microbroth dilution method. Put shortly: as §2

In the case of `O=C(O)c1cn(C2CC2)c2cc(N3CCNCC3)c(F)cc2c1=O` [CIPROFLOXACIN], the MIC in [1] was 0.38 µg/mL (≈ 1.15 µM); in [2], 0.01 µg/mL (≈ 0.0302 µM); in assay [3], 0.38 µg/mL (≈ 1.15 µM); in assay [4], 0.09 µg/mL (≈ 0.272 µM); in assay [5], 0.09 µg/mL (≈ 0.272 µM).
For `CC(C)CCO[C@@H]1C=CC(=O)[C@@H](Cn2cc(C3CC3)nn2)O1`, the MIC is more than 50 µg/mL in [1]; more than 50 µg/mL in [6]; 12.5 µg/mL (≈ 40.9 µM) in assay [7]; 6.25 µg/mL (≈ 20.5 µM) in assay [8]; 12.5 µg/mL (≈ 40.9 µM) in assay [9]; more than 50 µg/mL in [2]. In addition, the minimal inhibitory concentration (MIC) in [3] is more than 50 µg/mL; in assay [4], 6.25 µg/mL (≈ 20.5 µM); in [10] it was 25 µg/mL (≈ 81.9 µM); in assay [11], more than 50 µg/mL; in assay [5] it was more than 50 µg/mL.
As to `CC(C)CCO[C@@H]1C=CC(=O)[C@@H](Cn2cc(CCCCOC(=O)C(C)(C)C)nn2)O1`, the MIC is more than 50 µg/mL in assay [1]; 50 µg/mL (≈ 119 µM) in [6]; 12.5 µg/mL (≈ 29.7 µM) in assay [7]; 25 µg/mL (≈ 59.3 µM) in [8]; more than 50 µg/mL in assay [9]; 12.5 µg/mL (≈ 29.7 µM) in assay [2]. For the same compound, the MIC is more than 50 µg/mL in assay [3]; 12.5 µg/mL (≈ 29.7 µM) in [4]; 50 µg/mL (≈ 119 µM) in [10]; 25 µg/mL (≈ 59.3 µM) in assay [11]; 50 µg/mL (≈ 119 µM) in [5].
For the compound `CC(C)CCO[C@@H]1C=CC(=O)[C@@H](Cn2cc(CCn3cc(-c4ccccc4)nn3)nn2)O1`, the MIC is more than 50 µg/mL in [1]; more than 50 µg/mL in assay [6]; 50 µg/mL (≈ 115 µM) in assay [7]; 50 µg/mL (≈ 115 µM) in assay [8]; 50 µg/mL (≈ 115 µM) in [9]; more than 50 µg/mL in assay [2]. Further, the minimal inhibitory concentration (MIC) in [3] was more than 50 µg/mL; in [4], 50 µg/mL (≈ 115 µM); in [10], 50 µg/mL (≈ 115 µM); in assay [11], more than 50 µg/mL; in assay [5], more than 50 µg/mL.
For the compound `CN[C@@H]1[C@@H](O)[C@@H](O[C@@H]2[C@@H](O)[C@H](O[C@H]3O[C@H]([C@@H](C)NC)CC[C@H]3N)[C@@H](N)C[C@H]2N)OC[C@]1(C)O` [GENTAMICIN C1], the minimal inhibitory concentration (MIC) is 1.56 µg/mL (≈ 3.27 µM) in assay [1]; 1.56 µg/mL (≈ 3.27 µM) in assay [6]; 1.56 µg/mL (≈ 3.27 µM) in assay [2]; 1.56 µg/mL (≈ 3.27 µM) in assay [3]; 0.39 µg/mL (≈ 0.817 µM) in [4]; 0.39 µg/mL (≈ 0.817 µM) in assay [5].
For the compound `Clc1ccccc1C(c1ccccc1)(c1ccccc1)n1ccnc1` [CLOTRIMAZOLE], the MIC in [7] turned out to be 4 µg/mL (≈ 11.6 µM); in [8], 2 µg/mL (≈ 5.8 µM); in assay [9] it was 0.25 µg/mL (≈ 0.725 µM); in [10], 0.25 µg/mL (≈ 0.725 µM); in assay [11], 8 µg/mL (≈ 23.2 µM).
Consider `OC(Cn1cncn1)(Cn1cncn1)c1ccc(F)cc1F` [FLUCONAZOLE], for which the MIC is 4 µg/mL (≈ 13.1 µM) in [7]; 16 µg/mL (≈ 52.2 µM) in [8]; 1 µg/mL (≈ 3.27 µM) in [9]; 2 µg/mL (≈ 6.53 µM) in assay [10]; more than 32 µg/mL in assay [11].
For the compound `CCCCCCCCc1cn(C[C@H]2O[C@H](OCCC(C)C)C=C[C@@H]2O)nn1`, the MIC in assay [1] was more than 50 µg/mL; in assay [6] it was more than 50 µg/mL; in assay [7], more than 50 µg/mL; in [8], 50 µg/mL (≈ 132 µM); in assay [9], more than 50 µg/mL; in assay [2], more than 50 µg/mL. Further, the minimum inhibitory concentration (MIC) is more than 50 µg/mL in [3]; more than 50 µg/mL in [4]; 25 µg/mL (≈ 65.9 µM) in assay [10]; more than 50 µg/mL in assay [11]; more than 50 µg/mL in assay [5].
As for `CC(C)CCO[C@@H]1C=CC(=O)[C@@H](Cn2cc(CCCN3C(=O)c4ccccc4C3=O)nn2)O1`, the MIC was 25 µg/mL (≈ 55.2 µM) in assay [1]; more than 50 µg/mL in assay [6]; 50 µg/mL (≈ 110 µM) in [7]; 25 µg/mL (≈ 55.2 µM) in assay [8]; 25 µg/mL (≈ 55.2 µM) in assay [9]; more than 50 µg/mL in [2]. In addition, the MIC in assay [3] is 25 µg/mL (≈ 55.2 µM); in assay [4], 6.25 µg/mL (≈ 13.8 µM); in [10], 50 µg/mL (≈ 110 µM); in assay [11], more than 50 µg/mL; in [5], more than 50 µg/mL.
In the case of `Clc1ccc(COC(Cn2ccnc2)c2ccc(Cl)cc2Cl)c(Cl)c1` (centres undefined) [MICONAZOLE], the MIC worked out at 3.12 µg/mL (≈ 7.5 µM) in assay [7]; 0.78 µg/mL (≈ 1.87 µM) in assay [8]; 25 µg/mL (≈ 60.1 µM) in assay [9]; 12.5 µg/mL (≈ 30 µM) in assay [10]; 12.5 µg/mL (≈ 30 µM) in assay [11].
As to `COc1cccc(OC)c1C(=O)N[C@@H]1C(=O)N2[C@@H]1SC(C)(C)[C@@H]2C(=O)O` [METHICILLIN], the MIC in assay [6] is 50 µg/mL (≈ 131 µM); in assay [2], 6.25 µg/mL (≈ 16.4 µM); in assay [4], 0.04 µg/mL (≈ 0.105 µM); in [5] it was more than 50 µg/mL.
Regarding `CN[C@H](CC(C)C)C(=O)N[C@H]1C(=O)N[C@@H](CC(N)=O)C(=O)N[C@H]2C(=O)N[C@H]3C(=O)N[C@H](C(=O)N[C@H](C(=O)O)c4cc(O)cc(O)c4-c4cc3ccc4O)[C@H](O)c3ccc(c(Cl)c3)Oc3cc2cc(c3O[C@@H]2O[C@H](CO)[C@@H](O)[C@H](O)[C@H]2O[C@H]2C[C@](C)(N)[C@H](O)[C@H](C)O2)Oc2ccc(cc2Cl)[C@H]1O` [VANCOMYCIN], the MIC in assay [6] is 12.5 µg/mL (≈ 8.63 µM); in [2], 12.5 µg/mL (≈ 8.63 µM); in assay [4], 12.5 µg/mL (≈ 8.63 µM); in [5], more than 50 µg/mL.
Take `CC(C)CCO[C@@H]1C=CC(=O)[C@@H](Cn2cc(CCCC=O)nn2)O1`: the MIC in [1] was more than 50 µg/mL; in assay [6], more than 50 µg/mL; in assay [7], 12.5 µg/mL (≈ 37.3 µM); in assay [8] it was 25 µg/mL (≈ 74.5 µM); in assay [9], more than 50 µg/mL; in [2] it was 50 µg/mL (≈ 149 µM). Also, the minimum inhibitory concentration (MIC) in assay [3], in [4], in assay [10], in [11] and in assay [5] was more than 50 µg/mL in each case.
Take `CC(C)CCO[C@@H]1C=CC(=O)[C@@H](Cn2cc(CCn3cc(C4CC4)nn3)nn2)O1`: the MIC in [1] is more than 50 µg/mL; in [6], more than 50 µg/mL; in [7] it was more than 50 µg/mL; in assay [8], more than 50 µg/mL; in [9] it was 50 µg/mL (≈ 125 µM); in assay [2], more than 50 µg/mL. Besides, the MIC in [3] was more than 50 µg/mL; in assay [4], 25 µg/mL (≈ 62.4 µM); in [10], 50 µg/mL (≈ 125 µM); in assay [11], more than 50 µg/mL; in assay [5], more than 50 µg/mL.
For the compound `CC(C)CCO[C@@H]1C=CC(=O)[C@@H](Cn2cc(C3CCCC3)nn2)O1`, the MIC was more than 50 µg/mL in [1]; 50 µg/mL (≈ 150 µM) in assay [6]; 50 µg/mL (≈ 150 µM) in assay [7]; 50 µg/mL (≈ 150 µM) in assay [8]; 25 µg/mL (≈ 75 µM) in [9]; 50 µg/mL (≈ 150 µM) in assay [2]. Also, the MIC in assay [3] was more than 50 µg/mL; in assay [4], 50 µg/mL (≈ 150 µM); in assay [10] it was 50 µg/mL (≈ 150 µM); in assay [11] it was 50 µg/mL (≈ 150 µM); in assay [5] it was 50 µg/mL (≈ 150 µM).
For `Nc1nc(=O)[nH]cc1F` [FLUCYTOSINE], the MIC in [7] is more than 32 µg/mL; in assay [8] it was more than 32 µg/mL; in assay [9], 0.25 µg/mL (≈ 1.94 µM); in assay [10], 0.13 µg/mL (≈ 1.01 µM); in assay [11], more than 32 µg/mL.
As to `CC(C)CO[C@@H]1C=CC(=O)[C@@H](Cn2cc(CCCCl)nn2)O1`, the MIC in [1] is more than 50 µg/mL; in assay [6] it was more than 50 µg/mL; in [7], 50 µg/mL (≈ 153 µM); in [8], more than 50 µg/mL; in assay [9], 50 µg/mL (≈ 153 µM); in assay [2], 50 µg/mL (≈ 153 µM). Further, the MIC in assay [3] was more than 50 µg/mL; in assay [4] it was 12.5 µg/mL (≈ 38.1 µM); in assay [10] it was more than 50 µg/mL; in assay [11], more than 50 µg/mL; in assay [5], more than 50 µg/mL.
For `CC1(C)S[C@@H]2[C@H](NC(=O)[C@H](N)c3ccccc3)C(=O)N2[C@H]1C(=O)O` [AMPICILLIN], the minimal inhibitory concentration (MIC) is 0.78 µg/mL (≈ 2.23 µM) in assay [1]; 50 µg/mL (≈ 143 µM) in [6]; 12.5 µg/mL (≈ 35.8 µM) in [2]; 0.78 µg/mL (≈ 2.23 µM) in [3]; 12.5 µg/mL (≈ 35.8 µM) in [4]; more than 50 µg/mL in [5].

These data come from ChEMBL document CHEMBL3286335, “Synthesis of 2,3,6-trideoxy sugar triazole hybrids as potential new broad spectrum antimicrobial agents” (Eur J Med Chem, 2014).
